Only a selection was taken, and hits are over-represented in it overall.
Insulin prom act: activators of insulin promoter-driven GFP, primary screen, imaging, TRM-6 cells, eGFP reporter, cell count; AID 1296, 2008; activation, % at 2 µM; 130,000 compounds, 0.81% hits; plate-scaled: unstimulated 0, stimulated control 100;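 active means activation at 2 µM above a set limit, confirmed on inspection of the cell images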;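 further: share of cells whose green reporter signal exceeds an intensity cutoff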
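Material: Human fetal islet-derived TRM-6 cells with tamoxifen-inducible insulin promoter–eGFP reporter | Medium: Low-glucose (5.5 mM) medium with tamoxifen | Probe or stimulus: Tamoxifen inducer, 0.75 µM, in seeding medium | Schedule: Tamoxifen pre-incubation 15 h overnight, then compound exposure 48 h at 37 °C | Detection: High-content imaging of fixed cells with Hoechst nuclear stain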
An asterisk follows results filed as active; [ ] = dose if it differs, or a comment.

For COc1ccc(CC(=O)n2nc(-c3ccccc3)nc2NCc2ccco2)cc1 the results were Insulin prom act 642*.
Screening CCCCn1ccnc1C(=O)c1cc(S(=O)(=O)N2CCOCC2)ccc1C returned Insulin prom act 89*.
For Cc1ccc(S(=O)(=O)N2CCCCC2C(=O)O)cc1 (centres undefined) the results were Insulin prom act 0.
Screening Cc1c(Cl)c([N+](=O)[O-])nn1Cc1ccc(C(=O)Nc2ccc(Cl)cn2)o1 returned Insulin prom act 3.
Cc1nc(N2CCN(c3ccccc3)CC2)[nH]c(=O)c1Cc1cccc2ccccc12 was read as Insulin prom act 0.
Screening CCN(CC)S(=O)(=O)c1ccc(C(=O)OCCN2C(=O)c3cccc4c(N5CCOCC5)ccc(c34)C2=O)cc1 returned Insulin prom act 0.
O=C(CCCCCCCC(=O)NCC1CCCO1)NCC1CCCO1 (centres undefined) was read as Insulin prom act -3.
`CCN(CC)C(=O)c1ccc(S(=O)(=O)NCc2cccnc2)cc1` gave Insulin prom act -3.
Screening CCc1ccc(C(C(=O)NCCOC)N(C(=O)Cn2nnc3ccccc32)c2cccnc2)cc1 (centres undefined) returned Insulin prom act 450*.
Screening Cc1sc2ccccc2[n+]1CCC(C)S(=O)(=O)[O-] (centres undefined) returned Insulin prom act 9.
CN(C)c1nc(N)nc(CSc2nnnn2-c2ccc(F)cc2)n1 was read as Insulin prom act 8.
`c1csc(C2CCCN2c2nc3nonc3nc2NC2CC2)n1` (centres undefined) gave Insulin prom act 0.
Cc1cc(Nc2ccccc2C(=O)O)nc2nc3ccccc3c(=O)n12 was read as Insulin prom act 146*.
For CCOC(=O)C1=C(C)NC(C)=C(C(=O)OCC)C1C(=O)OCC(=O)NC(C)C the results were Insulin prom act 5.
`Cn1nnnc1SCC(=O)c1cccs1` gave Insulin prom act -9.
Cc1c(NC(=O)c2n[nH]c(=O)c3ccccc23)c(=O)n(-c2ccccc2)n1C was read as Insulin prom act -4.
For O=C(NCc1ccc(Cl)cc1)C(=O)NCC1OCCN1C(=O)c1ccc(Cl)cc1 (centres undefined) the results were Insulin prom act -69.
For C[C@H](NC(=O)Cc1cccc2ccccc12)C(=O)N1CCCN(C)CC1 the results were Insulin prom act 10.
Screening Cc1ccc(CNC(=O)Cn2cccc2C(=O)c2ccccc2)cc1 returned Insulin prom act 5.
Screening Cc1cccc(C)c1NS(=O)(=O)c1c(C)[nH]c(=O)[nH]c1=O returned Insulin prom act 3.
COc1ccc(N2CC(NC(=O)N(C)CCC#N)CC2=O)cc1 (centres undefined) was read as Insulin prom act -8.
`Clc1ccc(COc2ccccc2-c2ccnc3ncnn23)cc1` gave Insulin prom act 9.
O=C(c1ccccc1)c1c2c(cc3sc4ccccc4[n+]13)-c1cccc3cccc-2c13 was read as Insulin prom act 233*.
Screening Cc1c2cccn2cc[n+]1C returned Insulin prom act -7.
For CN1C(=O)c2ccc(NC(=O)CCS(=O)(=O)c3ccccc3)cc2C1=O the results were Insulin prom act 8.
For CCC(=O)NCCc1nc2cc(NC(=O)c3ccc(OC)cc3)ccc2n1C the results were Insulin prom act 108.
Screening CN(C)C(CNC(=S)Nc1cccc(Cl)c1)c1cccnc1 (centres undefined) returned Insulin prom act 0.
For CN1c2ccccc2N(C)C1c1ccc2c(c1)OCO2 the results were Insulin prom act 193.
Screening Cc1cc(C)c(C)c(OCC(=O)N2CCOCC2)c1 returned Insulin prom act -3.
`CCN1CCN(C(c2cccs2)C(C)NC(=O)C(C)C)CC1` (centres undefined) gave Insulin prom act -38.
Screening O=C(Nc1cccc([N+](=O)[O-])c1)c1ccc2c(c1)OCCO2 returned Insulin prom act -5.
`C=CCn1cc(C(=O)N2CCc3ccccc3C2)c(=O)c2cc(S(=O)(=O)N(CC)CC)ccc21` gave Insulin prom act 400*.
Screening NNC(=O)[C@H]1C[C@@H]1c1ccccc1 returned Insulin prom act 7.
For O/C(=C\c1ccc2ccccc2n1)c1ccc(O)cc1O the results were Insulin prom act 143.
Screening COc1ccc(C(=O)N2CCc3ccccc32)cc1 returned Insulin prom act -6.
Screening O=C(NC1CCCc2ccccc21)C1CCN(S(=O)(=O)c2cnc[nH]2)CC1 (centres undefined) returned Insulin prom act 156.
For CC(C)c1nc(CN2CCCCC2)cc(=O)[nH]1 the results were Insulin prom act 5.
Cc1cc(C)cc(NS(=O)(=O)c2ccc3oc(=O)ccc3c2)c1 was read as Insulin prom act 0.
Screening CS(=O)(=O)N(CC(=O)NCCSCc1ccccc1)c1ccc2c(c1)OCO2 returned Insulin prom act 204*.
Screening CCc1ccc2c(c1)c1nnc(NN)nc1n2CC returned Insulin prom act 0.
CCn1c2ccccc2c2cc(N=C3SC(CC(=O)Nc4ccccc4)C(=O)N3C)ccc21 (centres undefined) was read as Insulin prom act 7.
c1ccc(Oc2ccc(-c3ccnc4ncnn34)cc2)cc1 was read as Insulin prom act 397*.
Screening Cc1ccc(S(=O)(=O)N2CCOCC2)cc1NC(=O)Cn1ccsc1=N returned Insulin prom act -5.
